Measurements collected from several papers.
Lines come from different studies, so protocols differ.
Target: Vascular endothelial growth factor receptor 2 (KDR, Homo sapiens, UniProt P35968)
Read-out: enzyme activity
Mode: inhibitor

The remaining activity of `O=C(Nc1cnn(-c2csc(C(=O)NC3COC3)c2)c1)Nc1ccccc1Cl` is reported as 95.2% (5 µM).
With `COc1cc(Cl)c(C(=O)N[C@@H](CN[C@H]2CC[C@@H](N)CC2)Cc2ccc(C#N)cc2)cc1-c1ccc(CN[C@H](C)c2ccc(C)cc2)o1` the remaining activity was 82% (1 µM).
With `COc1ccc(C=NNC(=O)c2sc(Nc3ccccc3)c(C(=O)Nc3ccc(OC)cc3)c2NC(C)=O)cc1` the remaining activity was 79.4% (0.1 µM).
With `CCN(CC)c1ccc(C2=NNC(=O)CC2C)cc1[N+](=O)[O-]` (stereo not shown) the remaining activity was 99% (10 µM).
For `Cc1cnc(NC2CCOCC2)nc1-n1cnc(C(=O)NC(CN)c2cc(F)cc(Cl)c2)c1` (stereo not shown), the remaining activity was 85% (radiometric; 1 µM).
`COc1ccc(NC(=O)c2c(Nc3ccccc3)sc(C#N)c2NC(=O)CNc2ccc(Cl)cc2)cc1` has a remaining activity of 16.5% (100 µM).
`CC(C)(C)c1nc2c(s1)c1nc(N)ncc1c1ccc(NS(=O)(=O)c3c(F)cccc3F)c(F)c12` gave a remaining activity of 95% (radiometric; 1 µM).
`O=C(Nc1cnn(-c2csc(C(=O)NC3COC3)c2)c1)Nc1c(F)cccc1Cl` has a remaining activity of 88.3% (5 µM).
With `CCCOc1ccc(OC)c(F)c1C(=O)c1ccc(C(=O)N[C@@H]2CNC[C@H]2NC(=O)c2ccc3[nH]ncc3c2)cc1` the remaining activity was 74% (10 µM).
With `CC(C)(C)c1nc(-c2cccc(NS(=O)(=O)c3c(F)cccc3F)c2F)c(-c2ccnc(N)n2)s1` the remaining activity was 82% (radiometric; 1 µM).
`COc1ccc(NC(=O)c2c(Nc3ccccc3)sc(C#N)c2NC(=O)CNc2ccc([N+](=O)[O-])cc2)cc1` has a remaining activity of 86.1% (0.1 µM).
`CC(C)(O)[C@H]1CC[C@H](Nc2ccc3ncc(-c4cccc(C(F)(F)F)c4)n3n2)CC1` gave a remaining activity of 91.5% (1 µM).
With `Cc1[nH]c(/C=C2\C(=O)Nc3ccc(F)cc32)c(C)c1C(=O)N[C@H]1CCN(C(=O)N(C)C)C1` the remaining activity was 10% (0.1 µM).
